# The campaign covered roughly 330,000 compounds. About 2,000 (0.61%) were called active. This is one part of a sample in which actives are shown more often than they occur.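 How the source made its calls: active means inhibition above that plate's mean sample inhibition plus 3 SD (cut at about 26% in these data); inactive means the rest.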
# Assay: ATP-evoked calcium signal inhibitors, parental CHO, primary screen, counter-screen for OX1R antagonist project, cell-based, fluorescence, Fluo-8 calcium dye (AID 463079);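 further: 0% = ATP-challenged DMSO wells and 100% = DMSO wells without ATP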
# Details: parental CHO-K1, ATP-induced calcium, Fluo-8 fluorescence; at 5.6 µM; active compounds read high
# Outline: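 Assay system: parental CHO cells; Read-out basis: percent inhibition of ATP-evoked calcium rise, normalized to controls; Benchmarks: ATP and no-ATP DMSO wells; Compound dosing: single nominal dose of 5.6 µM per compound; Signal: Fluo-8 calcium dye fluorescence; Also added: ATP as calcium-mobilizing challenge; Repeats: singlicate.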
row,SMILES,inhibition
1,Cc1ccc(OCc2cc(C(=O)N(C)CCc3ccccc3)no2)cc1C,-11.5% (inactive)
2,Cc1cc(OCCCN2CCN(Cc3ccccc3)CC2)ccc1[N+](=O)[O-],18.6% (inactive)
3,O=C(CSc1ncn[nH]1)Nc1nc(-c2cccc([N+](=O)[O-])c2)cs1,29.9% (active)
4,O=C(/C=C/c1ccc(F)cc1)Nc1cccc(S(=O)(=O)Nc2cccc(C(F)(F)F)c2)c1,-1.97% (inactive)
5,O=C(CN1C(=O)NC(Cc2c[nH]c3ccccc23)C1=O)Nc1ccccc1C(F)(F)F (centres undefined),-8.55% (inactive)
6,Cc1cc(C)cc(OCC(=O)Nc2ccc(S(=O)(=O)Nc3ccccn3)cc2)c1,2.04% (inactive)
7,O=C(O)/C=C/c1ccc(OCCCF)cc1,-5.89% (inactive)
8,CCN1/C(=C\c2ccc3ccccc3[n+]2CC)Sc2cc(C)ccc21,79.6% (active)
9,CCOC(=O)N1CCN(C(=O)C2CCN(S(=O)(=O)c3cc(Cl)ccc3OCC)CC2)CC1,-9.79% (inactive)
10,CC(=O)c1cccc(OCc2cc(C(=O)NC(C)Cc3cccnc3)no2)c1 (centres undefined),-20% (inactive)
11,Cc1cccc(NC(=O)c2ccc(S(=O)(=O)N(C)c3ccccc3)cc2)n1,-10.9% (inactive)
12,CCN1CCN(c2ccc(NC(=O)c3cnccn3)cc2)CC1,-2.98% (inactive)
13,O=C(CNC(=O)C(c1ccccc1)c1ccccc1)N/N=C\c1ccc2c(c1)OCO2,2.64% (inactive)
14,O=C(Nc1cccc([N+](=O)[O-])c1)c1ccc2c(c1)OCO2,-1.24% (inactive)
15,C=C(Br)CN1CCN(CC(=C)Br)CC1,4.29% (inactive)
16,COc1cc(OC)cc(C(=O)Nc2ccc(S(=O)(=O)Nc3cc(C)on3)cc2)c1,-3.8% (inactive)
17,O=C(/C=C/c1ccc2c(c1)OCCO2)c1ccc(O)cc1,3.62% (inactive)
18,C[C@H](NC(=O)OC(C)(C)C)c1nnc(SCC(=O)Nc2ccc(Br)cc2)o1,-14.8% (inactive)
19,CC(C)(C)C(=O)NNC(=O)c1ccc(Oc2cc(Cl)cc(Cl)c2)o1,0.38% (inactive)
20,Cc1nc(-c2ccc(F)cc2)c(CC(=O)Nc2cccc(S(=O)(=O)N3CCOCC3)c2)s1,-17.7% (inactive)
21,CC(NS(=O)(=O)c1ccccc1)c1n[nH]c(=S)n1-c1ccccc1 (centres undefined),9.34% (inactive)
22,COc1ccc(CCNC(=O)COc2ccc3c(c2)OCO3)cc1,-4.78% (inactive)

row,SMILES,inhibition
1,CC(=O)NCC(=O)NC1CCCc2c1cnn2-c1ccccc1F (centres undefined),10.8% (inactive)
2,CC(C)(C)CN1C(=O)C(=O)NC[C@H]1Cc1cccc2ccccc12,-9.71% (inactive)
3,CCOC(=O)N1CCN(C(=O)c2ccc(S(=O)(=O)Nc3cccc(C(F)(F)F)c3)cc2)CC1,10.1% (inactive)
4,CC(C)CC(CCc1ccccc1)OS(N)(=O)=O (centres undefined),-9.01% (inactive)
5,N#C/C(=C/c1ccc(Cl)cc1)NC(=O)c1ccccc1,50.3% (active)
6,O=c1c2ccccc2nc2n1C(CSc1ccc(F)cc1)CN2 (centres undefined),-3.49% (inactive)
7,O=C(CN1CCN(S(=O)(=O)c2cc(Cl)ccc2Cl)CC1)c1ccc(O)c(O)c1,-11.1% (inactive)
8,CCCCCCCCCCOC(=O)Cn1c(COc2ccc(C)cc2)[n+](C)c2ccccc21,78.8% (active)
9,CC(=O)c1c(C)oc2ccc(NS(=O)(=O)c3ccccc3)cc12,-0.19% (inactive)
10,COc1ccc(S(=O)(=O)NCCCc2ccccc2)cc1,9.88% (inactive)
11,O=C(COc1ccc(Cl)cc1)NC(=S)Nc1ccccc1N1CCOCC1,-32% (inactive)
12,CN(C)S(=O)(=O)c1ccc(Oc2ccc(S(=O)(=O)N(C)C)cc2)cc1,53.5% (active)
13,Cc1ccc(NS(=O)(=O)c2ccc(C(C)(C)C)cc2)cn1,-3.3% (inactive)
14,COc1cccc(OC)c1C(=O)N1CCN(Cc2cccnc2)CC1,2.69% (inactive)
15,COC(=O)c1ccccc1Sc1c(/C=N/OCc2ccc(Cl)cc2)c(C(F)(F)F)nn1C,-7.11% (inactive)
16,Cc1nn(C)cc1N1C(=O)c2cccc3c(N)ccc(c23)C1=O,36.8% (active)
17,FC(F)(F)C1CCCN(c2nsc3ccccc23)C1 (centres undefined),51.7% (active)
18,O=C(/C=C/c1cccc([N+](=O)[O-])c1)NCCSCc1ccco1,-15.3% (inactive)
19,Cc1cccc(NC(=O)C2CC(=O)OC23CCCC3)c1 (centres undefined),-13.3% (inactive)
20,COC(=O)[C@@H]1C[C@@]2(O)[C@H](O)[C@H](O)[C@H](O)C[C@H]2N1Cc1ccc(C)s1,2.13% (inactive)
21,CSc1sc(C)cc1C1C(C#N)=C(N)N(c2cccnc2)C2=C1C(=O)CCC2 (centres undefined),-13.3% (inactive)
22,CCOC(=O)Cn1c(-c2cccnc2Cl)nc2ccccc21,6.66% (inactive)
